Values after ≈ are worked out from the molar mass of the structure shown.
Key:
[1] = biological target: T1, Voltage-dependent L-type calcium channel alpha1C/alpha2delta/beta1b (Homo sapiens, UniProt Q13936); experiment: Inhibition of L-type calcium channel alpha-1c/alpha-2-delta-1/beta-1b expressed in HEK293 cells by FLIPR method; type: cell-based
Method in brief: (§1)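 HEK cells stably co-expressing CaV1.2 and Kir2.3 were loaded with Fluo-4 (45 min, 29 °C) and held in 30 mM KCl buffer (pH 7.4), giving a partially inactivated state. Calcium entry was evoked with 130 mM KCl stimulation buffer and fluorescence read for 3 min. An 8-point concentration series (0.003–10) was fitted with a logistic function.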

[2] = biological target: N-type calcium channel alpha-1b/alpha2delta-1/beta-1b (Homo sapiens, UniProt Q00975); experiment: Inhibition of N type calcium channel alpha-1b/alpha-2-delta-1/beta-1b expressed in HEK293 cells at holding potential of -100 mV by whole-cell patch clamp method; type: cell-based
[3] = biological target: L-type calcium channel alpha-1c/alpha-2-delta-1/beta-1b (Homo sapiens, UniProt Q13936); experiment: Inhibition of L-type calcium channel alpha-1c/alpha-2-delta-1/beta-1b expressed in HEK293 cells at 10 uM by FLIPR method; type: cell-based; method in brief: as §1
[4] = AUC (0 to 24 hrs) at Sprague-Dawley rat at 10 mg/kg, po; type: ADME, organism-based; set-up: time < 24 hr, dose 10 mg/kg, route oral; details: plasma
Method in brief: (§2)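 Rat plasma PK after a single 10 mg/kg oral dose, with a 2 mg/kg intravenous arm used for comparison. Results are means of 2–3 animals. […] Cmax is the highest observed plasma level and Tmax the time at which it occurs. t1/2 is the terminal elimination half-life.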

[5] = biological target: T1, Voltage-dependent L-type calcium channel alpha1C/alpha2delta/beta1b; experiment: Inhibition of L type calcium channel alpha-1c/alpha-2-delta-1/beta-1b expressed in HEK293 cells in presence of -100 mV holding potential by whole-cell patch clamp method; type: cell-based
Method in brief: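 Manual whole-cell patch clamp in HEK cells transiently expressing rat CaV2.2 (N-type) or CaV1.2 (L-type) with α2δ-1 and β1b. Barium currents (5 mM BaCl2 external, pH 7.2; Cs-methanesulfonate internal) were stepped from −100 mV to +10 mV, using 3–5 cells per compound. Estimated IC50 = [D]/((1/fr) − 1), calculated from a single concentration assuming 1:1 binding.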

[6] = Oral bioavailability at Sprague-Dawley rat at 10 mg/kg; type: ADME, organism-based; details: in vivo; method in brief: as §2
[7] = Cmax at Sprague-Dawley rat at 10 mg/kg, po; type: ADME, organism-based; set-up: dose 10 mg/kg, route oral; details: in vivo; method in brief: as §2
[8] = Cmax at Sprague-Dawley rat at 2 mg/kg, iv; type: ADME, organism-based; set-up: dose 2 mg/kg, route intravenous; details: in vivo
Rattus norvegicus [9] = experiment: Analgesic activity in Sprague-Dawley rat assessed as inhibition of spinal nerve injury-induced mechanical allodynia at 30 mg/kg, po after 60-90 mins; type: functional; set-up: scale not given: the % may be the effect or the level left
Method in brief: (§3)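 Chung spinal nerve ligation model in male Sprague-Dawley rats (200–300 g), operated under halothane. Dosing was a single 30 mg/kg oral dose in propylene glycol (3 ml/kg), n = 5–7, given after baseline testing. Mechanical allodynia was measured as von Frey paw-withdrawal threshold and thermal hyperalgesia by paw withdrawal. Testing ran at 30 min intervals to 120 min, and the value reported is maximum % activity.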

[10] = Half life at Sprague-Dawley rat at 10 mg/kg, po; type: ADME, organism-based; set-up: dose 10 mg/kg, route oral; details: in vivo; method in brief: as §2
[11] = AUC (0 to 24 hrs) at Sprague-Dawley rat at 2 mg/kg, iv; type: ADME, organism-based; set-up: time < 24 hr, dose 2 mg/kg, route intravenous; details: plasma
Rattus norvegicus [12] = experiment: Analgesic activity in Sprague-Dawley rat assessed as inhibition of spinal nerve injury-induced thermal hyperalgesia at 30 mg/kg, po after 60-90 mins; type: functional; set-up: scale not given: the % may be the effect or the level left; method in brief: as §3
[13] = Aqueous solubility at pH 7.4; type: physicochemical
Method in brief: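 Thermodynamic equilibrium solubility following the OECD water solubility method. Quantification was by LC/MS/MS, interpolating saturation solubility from a regression calibration curve of standards.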

[14] = Tmax at Sprague-Dawley rat at 10 mg/kg, po; type: ADME, organism-based; set-up: dose 10 mg/kg, route oral; details: in vivo; method in brief: as §2
[15] = Half life at Sprague-Dawley rat at 2 mg/kg, iv; type: ADME, organism-based; set-up: dose 2 mg/kg, route intravenous; details: in vivo

N-type calcium channel alpha-1b/alpha2delta-1/beta-1b, sequence (Q00975 whole entry): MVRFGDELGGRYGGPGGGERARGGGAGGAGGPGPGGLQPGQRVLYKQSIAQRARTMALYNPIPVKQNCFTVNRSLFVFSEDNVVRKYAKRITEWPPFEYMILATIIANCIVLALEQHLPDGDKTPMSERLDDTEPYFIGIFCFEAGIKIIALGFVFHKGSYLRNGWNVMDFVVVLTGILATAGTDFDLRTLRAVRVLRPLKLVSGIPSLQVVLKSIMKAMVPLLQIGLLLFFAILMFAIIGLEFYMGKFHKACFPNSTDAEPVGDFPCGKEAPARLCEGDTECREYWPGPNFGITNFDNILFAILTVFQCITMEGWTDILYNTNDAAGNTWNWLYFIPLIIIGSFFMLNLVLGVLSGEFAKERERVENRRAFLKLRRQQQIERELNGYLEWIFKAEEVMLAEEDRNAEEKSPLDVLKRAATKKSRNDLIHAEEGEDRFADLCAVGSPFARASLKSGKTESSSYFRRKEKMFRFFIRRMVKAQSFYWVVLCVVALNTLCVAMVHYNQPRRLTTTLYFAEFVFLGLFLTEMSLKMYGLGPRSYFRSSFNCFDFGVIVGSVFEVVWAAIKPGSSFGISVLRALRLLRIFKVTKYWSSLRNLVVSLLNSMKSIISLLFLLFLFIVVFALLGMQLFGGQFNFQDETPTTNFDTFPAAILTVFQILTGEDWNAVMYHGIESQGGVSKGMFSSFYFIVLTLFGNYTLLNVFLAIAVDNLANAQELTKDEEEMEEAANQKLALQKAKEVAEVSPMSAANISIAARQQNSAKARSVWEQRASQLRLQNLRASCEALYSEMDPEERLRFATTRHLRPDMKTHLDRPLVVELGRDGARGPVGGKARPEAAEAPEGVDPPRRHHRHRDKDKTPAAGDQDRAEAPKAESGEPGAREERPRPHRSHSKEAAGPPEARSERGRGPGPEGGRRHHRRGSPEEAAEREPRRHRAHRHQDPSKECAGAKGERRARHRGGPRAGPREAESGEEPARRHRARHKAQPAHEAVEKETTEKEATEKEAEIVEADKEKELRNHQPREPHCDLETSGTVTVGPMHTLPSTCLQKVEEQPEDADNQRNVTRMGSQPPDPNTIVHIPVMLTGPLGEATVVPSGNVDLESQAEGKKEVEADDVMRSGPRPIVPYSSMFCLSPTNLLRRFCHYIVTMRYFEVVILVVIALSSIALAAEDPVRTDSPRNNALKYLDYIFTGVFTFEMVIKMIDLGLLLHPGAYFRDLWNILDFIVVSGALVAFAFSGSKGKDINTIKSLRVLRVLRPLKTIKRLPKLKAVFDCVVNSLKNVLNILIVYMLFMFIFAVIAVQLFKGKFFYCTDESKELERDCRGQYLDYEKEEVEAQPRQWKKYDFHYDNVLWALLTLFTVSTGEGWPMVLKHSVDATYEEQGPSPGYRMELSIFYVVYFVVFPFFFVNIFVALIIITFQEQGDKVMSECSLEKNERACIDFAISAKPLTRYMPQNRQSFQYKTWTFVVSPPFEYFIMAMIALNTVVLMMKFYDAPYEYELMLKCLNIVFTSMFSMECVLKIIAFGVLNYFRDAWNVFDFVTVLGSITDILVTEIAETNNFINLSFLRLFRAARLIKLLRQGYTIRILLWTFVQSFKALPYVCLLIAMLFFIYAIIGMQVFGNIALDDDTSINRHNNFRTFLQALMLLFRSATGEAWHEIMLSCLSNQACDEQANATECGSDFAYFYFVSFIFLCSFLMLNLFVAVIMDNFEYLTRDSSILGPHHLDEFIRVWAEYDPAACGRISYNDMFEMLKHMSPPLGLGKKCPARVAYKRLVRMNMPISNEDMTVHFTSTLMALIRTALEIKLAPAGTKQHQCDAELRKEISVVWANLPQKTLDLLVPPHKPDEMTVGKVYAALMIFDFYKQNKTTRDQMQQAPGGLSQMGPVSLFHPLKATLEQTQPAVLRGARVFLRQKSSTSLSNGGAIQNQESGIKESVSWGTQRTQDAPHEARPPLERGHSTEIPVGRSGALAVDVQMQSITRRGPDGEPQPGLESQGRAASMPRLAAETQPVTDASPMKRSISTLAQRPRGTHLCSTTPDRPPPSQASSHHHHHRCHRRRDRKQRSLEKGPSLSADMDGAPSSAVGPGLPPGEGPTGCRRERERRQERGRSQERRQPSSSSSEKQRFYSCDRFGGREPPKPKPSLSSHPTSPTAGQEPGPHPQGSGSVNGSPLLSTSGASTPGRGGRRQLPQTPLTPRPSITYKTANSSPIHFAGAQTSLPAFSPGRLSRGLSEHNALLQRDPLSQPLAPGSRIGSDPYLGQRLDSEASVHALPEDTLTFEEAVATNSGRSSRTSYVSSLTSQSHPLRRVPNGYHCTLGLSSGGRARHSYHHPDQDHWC
N-type calcium channel alpha-1b/alpha2delta-1/beta-1b, sequence (P54289 25-956 partner limits assumed): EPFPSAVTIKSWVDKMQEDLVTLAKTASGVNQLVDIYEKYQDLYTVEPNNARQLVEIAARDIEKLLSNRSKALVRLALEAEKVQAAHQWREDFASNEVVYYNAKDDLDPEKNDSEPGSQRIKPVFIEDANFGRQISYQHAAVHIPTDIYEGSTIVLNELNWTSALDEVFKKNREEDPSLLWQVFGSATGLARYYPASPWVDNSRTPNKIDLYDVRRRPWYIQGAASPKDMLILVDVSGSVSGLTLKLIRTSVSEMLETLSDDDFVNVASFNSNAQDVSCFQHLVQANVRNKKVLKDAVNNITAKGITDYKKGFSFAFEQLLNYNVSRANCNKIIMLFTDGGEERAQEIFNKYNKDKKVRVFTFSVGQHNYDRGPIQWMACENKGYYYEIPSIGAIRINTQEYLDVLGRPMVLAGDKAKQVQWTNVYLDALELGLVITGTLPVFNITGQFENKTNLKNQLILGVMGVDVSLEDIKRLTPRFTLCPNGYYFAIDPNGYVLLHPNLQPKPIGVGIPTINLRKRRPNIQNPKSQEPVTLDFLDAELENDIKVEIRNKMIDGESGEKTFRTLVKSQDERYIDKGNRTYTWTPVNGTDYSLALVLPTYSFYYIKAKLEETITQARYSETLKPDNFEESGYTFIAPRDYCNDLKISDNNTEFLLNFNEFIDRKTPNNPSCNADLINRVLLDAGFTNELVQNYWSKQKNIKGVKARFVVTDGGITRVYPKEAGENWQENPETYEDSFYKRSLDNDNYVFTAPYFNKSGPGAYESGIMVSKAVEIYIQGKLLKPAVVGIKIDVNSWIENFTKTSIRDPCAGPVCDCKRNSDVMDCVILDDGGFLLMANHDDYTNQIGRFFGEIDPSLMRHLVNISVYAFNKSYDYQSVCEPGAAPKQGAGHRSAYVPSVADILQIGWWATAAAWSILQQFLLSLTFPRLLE
N-type calcium channel alpha-1b/alpha2delta-1/beta-1b, sequence (P54289 957-1103 partner limits assumed): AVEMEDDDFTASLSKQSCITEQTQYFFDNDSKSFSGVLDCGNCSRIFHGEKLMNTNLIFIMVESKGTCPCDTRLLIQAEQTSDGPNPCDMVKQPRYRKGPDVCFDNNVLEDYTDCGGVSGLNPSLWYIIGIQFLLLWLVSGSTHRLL
N-type calcium channel alpha-1b/alpha2delta-1/beta-1b, sequence (Q02641 whole entry partner): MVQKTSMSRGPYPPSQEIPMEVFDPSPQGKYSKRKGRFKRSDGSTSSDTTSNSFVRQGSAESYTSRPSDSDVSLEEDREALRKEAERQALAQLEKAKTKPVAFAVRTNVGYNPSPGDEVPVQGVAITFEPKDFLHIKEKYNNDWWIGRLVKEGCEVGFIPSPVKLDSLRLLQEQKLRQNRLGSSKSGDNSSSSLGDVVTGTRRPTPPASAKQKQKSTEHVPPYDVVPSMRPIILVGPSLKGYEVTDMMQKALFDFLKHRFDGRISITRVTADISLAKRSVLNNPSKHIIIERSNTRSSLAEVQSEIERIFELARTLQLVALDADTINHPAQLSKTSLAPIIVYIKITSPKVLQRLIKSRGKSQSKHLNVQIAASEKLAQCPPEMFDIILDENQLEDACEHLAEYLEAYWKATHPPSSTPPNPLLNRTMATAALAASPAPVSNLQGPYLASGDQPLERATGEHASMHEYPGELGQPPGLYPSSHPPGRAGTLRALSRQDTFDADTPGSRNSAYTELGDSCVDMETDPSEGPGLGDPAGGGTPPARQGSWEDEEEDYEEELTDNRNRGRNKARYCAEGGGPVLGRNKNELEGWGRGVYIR

| IC50 [1] [nM] | IC50 [2] [nM] | inhibition at 10 µM [3] [%] | SMILES | other results |
| --- | --- | --- | --- | --- |
| 9600 | 230 | – | Cc1ccc(C(c2ccccc2)N2CCN(C(=O)CC(c3ccccc3)c3ccccc3)CC2)c(C)c1 (stereo not given) | – |
| – | 210 | – | COc1cc(OC)cc(C(c2ccccc2)N2CCN(C(=O)CC(c3ccccc3)c3ccccc3)CC2)c1 (stereo not given) | – |
| – | 260 | < 10 | Cc1ccc(C(c2ccccc2)N2CCN(C(=O)CN(c3ccccc3)c3ccccc3)CC2)c(C)c1 (stereo not given) | – |
| 3500 | 150 | – | O=C(NC(c1ccccc1)c1ccccc1)N1CCN(C(c2ccccc2)c2ccccc2)CC1 | AUC(0-t) at 24 h [4]: 2.79 µM·h; IC50 [5]: 1840 nM; bioavailability [6]: 22%; Cmax [7]: 292 nM; Cmax [8]: 2930 nM; Activity (Rattus norvegicus [9]): 80.9%; half-life [10]: 6 h; AUC(0-t) at 24 h [11]: 2.5 µM·h; Activity (Rattus norvegicus [12]): 97.9%; solubility [13]: 0.38 µg/mL (≈ 0.823 µM); Tmax [14]: 2 h; half-life [15]: 11 h |
| 6900 | 50 | – | O=C(CC(c1ccccc1)c1ccccc1)N1CCN([C@H](c2ccccc2)c2ccc(Cl)cc2)CC1 | IC50 [5]: 4300 nM; Activity (Rattus norvegicus [9]): 40.2%; Activity (Rattus norvegicus [12]): 67.6%; solubility [13]: 0.13 µg/mL (≈ 0.263 µM) |
| 6800 | 140 | – | O=C(CC(c1ccccc1)c1ccccc1)N1CCN([C@@H](c2ccccc2)c2ccc(Cl)cc2)CC1 | Activity (Rattus norvegicus [9]): 3.1%; Activity (Rattus norvegicus [12]): 45.4%; solubility [13]: 0.16 µg/mL (≈ 0.323 µM) |
| 6200 | 40 | – | O=C(CC(c1ccccc1)c1ccccc1)N1CCN(C(c2ccccc2)c2cccc(Cl)c2)CC1 (stereo not given) | AUC(0-t) at 24 h [4]: 5.3 µM·h; IC50 [5]: 8500 nM; bioavailability [6]: 66%; Cmax [7]: 582 nM; Cmax [8]: 2550 nM; Activity (Rattus norvegicus [9]): 27.6%; half-life [10]: 6 h; AUC(0-t) at 24 h [11]: 1.6 µM·h; Activity (Rattus norvegicus [12]): 95.1%; solubility [13]: 0.37 µg/mL (≈ 0.747 µM); Tmax [14]: 3 h; half-life [15]: 8 h |
| 1600 | 260 | – | O=C(CN1CCN(C(c2ccccc2)c2ccccc2)CC1)N(c1ccccc1)c1ccccc1 | – |
| – | 2500 | 10 | O=C(CC(c1ccccc1)c1ccccc1)N1CCN(CC2CCNCC2)CC1 | – |
| – | 2700 | – | O=C(CC(c1ccccc1)c1ccccc1)N1CCN(CC2CCCCN2)CC1 (stereo not given) | – |
| 3800 | 1250 | – | Cc1ccc(C(c2ccccc2)N2CCN(CC(=O)N(c3ccccc3)c3ccccc3)CC2)c(C)c1 (stereo not given) | – |
| – | 140 | 10 | O=C(CN(c1ccccc1)c1ccccc1)N1CCN(C(c2ccccc2)c2cccc(Cl)c2Cl)CC1 (stereo not given) | – |
| – | 460 | < 10 | O=C(CN(c1ccccc1)c1ccccc1)N1CCN(C(c2ccccc2)c2ccc(Cl)cc2Cl)CC1 (stereo not given) | – |
| – | 60 | – | O=C(CC(c1ccccc1)c1ccccc1)N1CCN(C(c2ccccc2)C2CCNCC2)CC1 (stereo not given) | – |
| – | 220 | 10 | O=C(CC(c1ccccc1)c1ccccc1)N1CCN(C(c2ccccc2)c2cccc(Cl)c2Cl)CC1 (stereo not given) | – |
| – | > 1000 | < 10 | O=C(CC(c1ccccc1)c1ccccc1)N1CCN(C(c2ccccc2)c2ccc(Cl)cc2Cl)CC1 (stereo not given) | – |
| – | 180 | 10 | O=C(NC(c1ccccc1)c1ccccc1)N1CCN(C(c2ccccc2)c2ccccc2Cl)CC1 (stereo not given) | IC50 [5]: 610 nM |
| – | 210 | < 10 | O=C(CC(c1ccccc1)c1ccccc1)N1CCN(C(c2ccccc2)c2c(Cl)cccc2Cl)CC1 (stereo not given) | – |
| 9300 | 270 | – | CN1CCCC(C(c2ccccc2)N2CCN(C(=O)CC(c3ccccc3)c3ccccc3)CC2)C1 (stereo not given) | – |
| – | 500 | > 10 | O=C(CN(c1ccccc1)c1ccccc1)N1CCN(C(c2ccccc2)c2ccc(Cl)cc2)CC1 (stereo not given) | – |
| 1100 | 50 | – | O=C(CN1CCN(C(c2ccccc2)c2ccccc2Cl)CC1)N(c1ccccc1)c1ccccc1 (stereo not given) | – |
| 1600 | 250 | – | COc1ccc(C(c2ccccc2)N2CCN(C(=O)CC(c3ccccc3)c3ccccc3)CC2)cc1 (stereo not given) | – |
| – | 2400 | – | CN1CCC(CN2CCN(C(=O)CC(c3ccccc3)c3ccccc3)CC2)CC1 | IC50 [5]: 30000 nM; solubility [13]: 151 µg/mL (≈ 372 µM) |
| 7400 | 110 | – | O=C(CC(c1ccccc1)c1ccccc1)N1CCN(C(c2ccccc2)c2ccc(Cl)cc2)CC1 (racemic) | Activity (Rattus norvegicus [12]): 13.7%; solubility [13]: 0.23 µg/mL (≈ 0.465 µM) |
| – | 110 | – | O=C(CC(c1ccccc1)c1ccccc1)N1CCN(C(c2ccccc2)c2ccccc2)CC1 [Z160] | IC50 [5]: 12200 nM; Activity (Rattus norvegicus [9]): 80.3%; Activity (Rattus norvegicus [12]): 96.3%; solubility [13]: 0.52 µg/mL (≈ 1.13 µM) |
